Experimental data pooled from the literature.
Lines come from different studies, so protocols differ.
KDR: Vascular endothelial growth factor receptor 2 (KDR, Homo sapiens, UniProt P35968)
PADI1: Protein-arginine deiminase type-1 (PADI1, Homo sapiens, UniProt Q9ULC6)
CDK16: Cyclin-dependent kinase 16 (CDK16, Homo sapiens, UniProt Q00536)
ATAD2 bromodomain: ATPase family AAA domain-containing protein 2, bromodomain (ATAD2, Homo sapiens, UniProt Q6PL18)

For `COc1ccc(NC(=O)c2c(Nc3ccccc3)sc(C(=O)NN=Cc3ccc(OC)c(O)c3)c2NC(C)=O)cc1`, the remaining activity was 99% (KDR; enzyme activity, inhibitor; 10 nM).
`CC(C)(C)n1nnc([C@H](CCCNC(=N)CF)NC(=O)c2ccccc2)n1` gave a kinact/KI of 26.6 M⁻¹ s⁻¹ (PADI1; enzyme activity, inhibitor).
`CCC1(CC)NC(=O)c2c(c3ccc(Cl)c(Cl)c3n2C)C1C#N` (stereo not shown) gave a ΔTm of 0.3 °C (CDK16; thermal stability, DSF; 10 µM).
`N=C(CCl)NCCC[C@H](NC(=O)c1ccccc1)c1nn[nH]n1` has a kinact/KI of 110 M⁻¹ s⁻¹ (PADI1; enzyme activity, inhibitor).
For `COc1ccc(NC(=O)c2c(Nc3ccccc3)sc(C#N)c2NC(=O)CNc2ccc([N+](=O)[O-])cc2)cc1`, the remaining activity was 68.8% (KDR; enzyme activity, inhibitor; 100 µM).
The kinact/KI of `CC(C)(C)n1nnc([C@H](CCCNC(=N)CCl)NC(=O)c2ccccc2)n1` is reported as 52.4 M⁻¹ s⁻¹ (PADI1; enzyme activity, inhibitor).
The remaining activity of `COc1ccc(NC(=O)c2c(Nc3ccccc3)sc(C#N)c2NC(=O)CNc2ccc(Cl)cc2)cc1` is reported as 41.1% (KDR; enzyme activity, inhibitor; 1 µM).
The remaining activity of `Cc1ccc(C(=O)Nc2ccc(CN3CCN(C)CC3)c(C(F)(F)F)c2)cc1C#Cc1cnc2cccnn12` is reported as 70% (Phosphatidylinositol 4,5-bisphosphate 3-kinase catalytic subunit alpha isoform (PIK3CA, Homo sapiens, UniProt P42336, H1047L); enzyme activity, inhibitor; 23.5 nM).
`Cn1c2c(c3ccc(Cl)c(Cl)c31)C(C#N)C1(CCNCC1)NC2=O` (racemic) gave a ΔTm of 2.6 °C (CDK16; thermal stability, DSF; 10 µM).
The remaining activity of `COc1ccc(NC(=O)c2c(Nc3ccccc3)sc(C(=O)NN=Cc3ccc(Cl)cc3)c2NC(C)=O)cc1` is reported as 83.7% (KDR; enzyme activity, inhibitor; 1 µM).
With `N=C(CCl)NCCC[C@H](NC(=O)c1ccccc1C(=O)O)c1nn[nH]n1` the kinact/KI was 1370 M⁻¹ s⁻¹ (PADI1; enzyme activity, inhibitor).
For `COc1ccc(C=NNC(=O)c2sc(Nc3ccccc3)c(C(=O)Nc3ccc(OC)cc3)c2NC(C)=O)cc1`, the remaining activity was 48.6% (KDR; enzyme activity, inhibitor; 10 µM).
`NC(=O)[C@H](CCCN=C(N)N)NC(=O)c1ccccc1` gave a Km of 160 µM (PADI1; enzyme activity, substrate).
For `N=C(CF)NCCC[C@H](NC(=O)c1ccc(-c2ccccc2)cc1)c1nn[nH]n1`, the kinact/KI was 13.7 M⁻¹ s⁻¹ (PADI1; enzyme activity, inhibitor).
`COc1ccc(NC(=O)c2c(Nc3ccccc3)sc(C(=O)NN=Cc3cc(OC)c(OC)c(OC)c3)c2NC(C)=O)cc1` has a remaining activity of 100% (KDR; enzyme activity, inhibitor; 10 nM).
For `Nc1ncnc2occ(-c3ccc(NC(=O)Nc4cc(C(F)(F)F)ccc4F)cc3)c12`, the remaining signal was 19% (1-phosphatidylinositol 3-phosphate 5-kinase (PIKFYVE, Homo sapiens, UniProt Q9Y2I7); cell-free assay; 20 µM).
The ΔTm of `C[S+]([O-])c1ccc(-c2nc(-c3ccncc3)c(-c3ccc(F)cc3)[nH]2)cc1` (stereo not shown) is reported as -1.47 °C (ATAD2 bromodomain; thermal stability, DSF; 10 µM).
The remaining activity of `O=C(O)c1ccc2c(c1)nc(NCCc1cccc(Cl)c1)c1ncncc12` is reported as 76% (Dual specificity tyrosine-phosphorylation-regulated kinase 2 (DYRK2, Homo sapiens, UniProt Q92630); enzyme activity, inhibitor, radiometric; 1 µM).
`CC(C)(C)n1nnc([C@H](CCCNC(=N)CCl)NC(=O)c2ccccc2C(=O)O)n1` has a kinact/KI of 2700 M⁻¹ s⁻¹ (PADI1; enzyme activity, inhibitor).
`Cc1ccc(C(=O)NCc2ccsc2)cc1C#Cc1cn(C(C)C)c2ncnc(N)c12` gave an activity vs control of 91% ([Pyruvate dehydrogenase (acetyl-transferring)] kinase isozyme 2, mitochondrial (PDK2, Homo sapiens, UniProt Q15119); enzyme activity, inhibitor; 1 µM).
With `Cc1cnc(Nc2ccc(OCCN3CCCC3)cc2)nc1Nc1cccc(S(=O)(=O)NC(C)(C)C)c1` the ΔTm was -0.25 °C (ATAD2 bromodomain; thermal stability, DSF; 10 µM).
With `Cn1c2c(Cl)c(Cl)ccc2c2cc(N)[nH]c(=O)c21` the ΔTm was 0.3 °C (CDK16; thermal stability, DSF; 10 µM).
`CN(C)C1CCN(CC#Cc2nn(C3CCCC3)c3nc(NCc4ccccc4)ncc23)C1` (stereo not shown) gave an inhibition of 9% (Dual specificity mitogen-activated protein kinase kinase 1 (MAP2K1, Homo sapiens, UniProt Q02750); enzyme activity, inhibitor, FRET; 1 µM).
`COc1ccc(NC(=O)c2c(Nc3ccccc3)sc(C#N)c2NC(=O)CNc2ccc(Br)cc2)cc1` gave a remaining activity of 66.2% (KDR; enzyme activity, inhibitor; 0.1 µM).
With `NCCCC[C@H](NC(=O)[C@@H]1CCCN1C(=O)[C@@H]1CSSC[C@H](N)C(=O)N[C@@H](Cc2ccc(O)cc2)C(=O)N[C@@H](Cc2ccccc2)C(=O)N[C@@H](CCC(N)=O)C(=O)N[C@@H](CC(N)=O)C(=O)N1)C(=O)NCC(N)=O` the Emax was about 100% (Vasopressin V1a receptor (AVPR1A, Homo sapiens, UniProt P37288); calcium signal, agonist; CHO-S).
